Activity calls are given as the source filed them.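 How the source made its calls, unless noted: active means compounds giving at least 50% inhibition in the cell-based MKP-3 phosphatase rescue imaging test; inactive means the rest.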
Columns and labels:
[1] = inhibitors of TNFa-induced NFkB p65 translocation, primary screen, imaging, HUVEC, MLSMR starter and 10KST1 sets (AID 438;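 active means inhibition above 20% together with a positive visual image hit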;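 further: compound added about 3h40 before a 20 min TNFalpha stimulation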;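 on inhibition: signal is the nuclear over cytoplasmic p65 intensity ratio per well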); details: HUVEC TNFa-induced p65 nuclear translocation; cell count: measured here: nuclei count (cytotoxicity indicator), at 2.08 µM; inhibition: at 2 µM, stronger effect = higher value, 0% TNFa-plus-vehicle, 100% no-TNFa wells
[2] = inhibitors of E-selectin induction by TNFa, primary screen, imaging, HUVEC, immunofluorescence, MLSMR starter and 10KST1 sets (AID 487;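 active means visually confirmed hit in the image check and inhibition above 20%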;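 on inhibition: signal is fraction of cell area covered by stained E-selectin grains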;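 on nuclei count: 100% = median nuclei count of all wells on the same plate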); details: HUVEC TNFalpha-induced E-selectin immunofluorescence imaging, at 2 µM; inhibition: stronger effect = higher value; nuclei count: measured here: cell number, toxicity
[3] = DUSP6 inhibitors restoring Erk phosphorylation by chemical complementation, primary imaging in DUSP6-transfected HeLa (AID 609); details: HeLa MKP-3 transfected, phospho-Erk imaging KS statistic, at 10 µM, cells stimulated with TPA for 15 min;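 on inhibition: phospho-Erk level distribution per well compared with pooled transfected vehicle control wells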
[4] = molecular target: Dual specificity protein phosphatase 6 (Homo sapiens) (UniProt Q16828); test: as above; details: HeLa MKP-3 transfected, phospho-Erk imaging KS statistic; at 10 µM; stronger effect = higher value; cells stimulated with TPA for 15 min
Dual specificity protein phosphatase 6 (Homo sapiens), sequence (Q16828 whole entry, looked up): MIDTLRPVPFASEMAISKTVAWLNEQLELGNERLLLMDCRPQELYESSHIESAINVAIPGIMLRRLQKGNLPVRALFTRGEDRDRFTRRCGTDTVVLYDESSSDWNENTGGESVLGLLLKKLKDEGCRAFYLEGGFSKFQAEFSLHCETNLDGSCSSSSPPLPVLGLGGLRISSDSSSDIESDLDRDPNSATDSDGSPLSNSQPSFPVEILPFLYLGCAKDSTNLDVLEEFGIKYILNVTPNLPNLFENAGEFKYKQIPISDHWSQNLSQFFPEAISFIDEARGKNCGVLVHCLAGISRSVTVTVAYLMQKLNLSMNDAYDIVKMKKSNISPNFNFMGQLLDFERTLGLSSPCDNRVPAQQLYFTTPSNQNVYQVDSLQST

[5] = molecular target: Voltage-gated potassium channel subunit beta-2 (Rattus norvegicus) (UniProt P62483); test: KvBeta enzyme negative modulators, primary screen, biochemical, NADPH fluorescence (AID 622;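 active means fluorescence slope higher than the sample average by over 3 SD, cut at about -0.22 in these data, passing the limit was not always enough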;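 further: slope of raw intensity against log time taken from 70 to 1610 s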); details: recombinant KvBeta, 4-cyanobenzaldehyde reduction, at 10 µM, stronger effect = higher value
Voltage-gated potassium channel subunit beta-2 (Rattus norvegicus), sequence (P62483 whole entry, looked up): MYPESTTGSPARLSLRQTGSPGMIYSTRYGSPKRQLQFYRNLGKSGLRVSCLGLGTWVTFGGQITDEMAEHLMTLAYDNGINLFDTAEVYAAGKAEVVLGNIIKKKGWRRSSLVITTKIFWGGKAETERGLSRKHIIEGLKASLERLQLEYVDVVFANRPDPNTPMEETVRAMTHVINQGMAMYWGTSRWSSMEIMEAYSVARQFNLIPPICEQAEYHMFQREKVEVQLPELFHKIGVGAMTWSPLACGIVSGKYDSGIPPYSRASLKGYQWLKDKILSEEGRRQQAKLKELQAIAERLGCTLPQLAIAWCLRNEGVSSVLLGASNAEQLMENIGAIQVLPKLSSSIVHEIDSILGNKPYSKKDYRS

[6] = molecular target: Voltage-gated potassium channel subunit beta-2 (Rattus norvegicus) (UniProt P62483); test: KvBeta positive modulators, primary screen, biochemical, NADPH fluorescence (AID 623;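 active means NADPH fluorescence slope more negative than the mean of all samples by about 3 SD, 99.7% confidence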;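 further: fluorescence intensity change per second fitted from 20 to 320 s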); details: Recombinant KvBeta, NADPH fluorescence decrease slope, 10 min; at 10 µM; stronger effect = lower value
[7] = molecular target: Alpha-2C adrenergic receptor (Homo sapiens) (UniProt P18825); test: modulators of alpha2C/GIRK thallium flux, primary screen, cell-based, HEK293 alpha2C/GIRK1/2 (AID 624;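 active means fluorescence slope after compound addition differing from the mean of all screened samples at 99.7% confidence, in either direction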;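 further: slope of fluorescence ratio to pre-addition baseline per second over 15 to 24 s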); details: thallium flux BTC fluorescence, at 10 µM, actives lie on both sides
Alpha-2C adrenergic receptor (Homo sapiens), sequence (P18825 whole entry, looked up): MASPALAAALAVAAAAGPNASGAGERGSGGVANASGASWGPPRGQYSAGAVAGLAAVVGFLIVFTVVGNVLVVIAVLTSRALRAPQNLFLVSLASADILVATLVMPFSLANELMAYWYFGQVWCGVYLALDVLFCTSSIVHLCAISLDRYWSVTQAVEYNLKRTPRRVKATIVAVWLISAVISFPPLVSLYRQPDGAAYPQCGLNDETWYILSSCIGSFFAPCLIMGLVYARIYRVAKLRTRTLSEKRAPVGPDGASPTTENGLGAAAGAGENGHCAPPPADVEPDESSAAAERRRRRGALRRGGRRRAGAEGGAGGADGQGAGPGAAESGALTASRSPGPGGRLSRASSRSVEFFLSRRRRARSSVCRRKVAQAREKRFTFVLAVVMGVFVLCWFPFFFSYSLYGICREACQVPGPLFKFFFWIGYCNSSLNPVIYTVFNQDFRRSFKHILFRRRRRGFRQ

[8] = inhibitors of larval lipid processing in zebrafish, primary screen, whole organism, PED6 fluorescence, gall bladder and intestine (AID 686;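 active means a full or partial loss of lipid-probe fluorescence in the fish gall bladder, intestine or both, judged by eye; inactive means no fluorescence loss, or compound toxic to the fish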;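 further: larvae 5 to 7 days old with five fish per well; signal comes from phospholipase A2 cleavage of quenched PED6 carried via bile; overnight exposure to compound and PED6 before scoring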); details: Zebrafish larvae PED6 lipid processing, fluorescence scoring; screened at 20 µM (by protocol)
In short: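 Doses: 20 µM single dose. Test system: live zebrafish larvae aged 5-7 days, whole organism. Quantity: five larvae per well. Measured by: By-eye fluorescence microscopy. Reagent: ingested quenched lipid PED6 at 100 nM. Read-out: visual per-well fluorescence inhibition score. Times: overnight exposure of larvae to compound plus PED6.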

[9] = inhibitors of Chlamydomonas gravitaxis, primary screen, whole organism, Chlamydomonas reinhardtii, WT vs cilia-less mutant, absorbance, 96-well (AID 463189;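 active means inhibition at or above 50% relative to wild type and mutant plate controls; inactive means inhibition below 50%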;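 further: 0% = wild type cc124 cells in DMSO and 100% = ciliumless bld1 mutant cells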); details: OD600 absorbance, 2 days, at 10 µM, stronger effect = higher value
[10] = measured here: cell density z-score
[11] = measured here: nuclear c-Myc green intensity z-score
[12] = measured here: nuclear pErk red intensity z-score, stronger effect = higher value

| SMILES | cell count [1] | inhibition [1] | inhibition [2] | nuclei count [2] [%] | z-score [3, 10] | z-score [3, 11] | z-score [3, 12] | inhibition [4] | fluorescence slope [5] | NADPH fluorescence slope [6] | slope [7] | outcome [8] | inhibition [9] |
| --- | --- | --- | --- | --- | --- | --- | --- | --- | --- | --- | --- | --- | --- |
| O=c1[nH]c(=O)n(Cc2ccco2)c2c1C(C(F)(F)F)(C(F)(F)F)N=C(c1ccco1)N2 | 505 | -2.5% (inactive) | -212% (inactive) | 132 | -0.683 | -0.978 | -0.242 | 1.75% (inactive) | -0.502 (inactive) | -5.4e-05 (inactive) | 0.00631 (inactive) | inactive | -4.12% (inactive) |
| N#CCCSc1nc(N2CCOCC2)c2c(c1C#N)CCCC2 | 572 | -15.5% (inactive) | -43.5% (inactive) | 168 | -1.47 | -0.393 | -0.37 | 5.65% (inactive) | -0.357 (inactive) | 1.4e-05 (inactive) | 0.00506 (inactive) | inactive | -11.5% (inactive) |
| CSc1nc(O)c(Cc2ccccc2)c(=O)[nH]1 | 543 | 5.9% (inactive) | 23.6% (inactive) | 105 | -0.704 | -0.524 | -0.136 | 1.6e-07% (inactive) | -0.403 (inactive) | 2.5e-05 (inactive) | 0.00553 (inactive) | inactive | 33.4% (inactive) |
| COc1ccc(C2CC(C(F)(F)F)n3ncc(C(=O)NCC4CCCO4)c3N2)cc1OC (configuration not stated) | 536 | -1.8% (inactive) | 12.3% (inactive) | 132 | -0.241 | -1.11 | 1.35 | 3.66% (inactive) | -0.51 (inactive) | -6.1e-05 (inactive) | 0.00469 (inactive) | inactive | -9.44% (inactive) |
| CCCCOc1ccc(C)cc1CN(CCO)CCO | 552 | -8% (inactive) | -87% (inactive) | 111 | -1.69 | -0.122 | -1.5 | 1.9e-07% (inactive) | -0.506 (inactive) | -1.2e-05 (inactive) | 0.0065 (inactive) | inactive | -2.14% (inactive) |
| Oc1ccccc1CNn1cnnc1 | 563 | -0.7% (inactive) | -6.7% (inactive) | 168 | -0.0903 | -0.194 | 0.333 | -3.5% (inactive) | -0.324 (inactive) | 1.4e-05 (inactive) | 0.00654 (inactive) | inactive | 18.3% (inactive) |
| CCC1(C)Cc2c(sc3[nH]c(=O)[nH]c(=O)c23)CS1 (configuration not stated) | 666 | -8.2% (inactive) | -11.4% (inactive) | 170 | 0.81 | -1.43 | -0.857 | 1.75% (inactive) | -0.519 (inactive) | -4.7e-05 (inactive) | 0.00488 (inactive) | inactive | 2.21% (inactive) |
| C#CCSC1=C(C#N)C(c2cccs2)C(C(=O)OCC)=C(C)N1 (configuration not stated) | 674 | -1.7% (inactive) | -59.4% (inactive) | 167 | -0.719 | 0.591 | 0.242 | -7.28% (inactive) | -0.417 (inactive) | 4.3e-06 (inactive) | 0.00405 (inactive) | inactive | -6.51% (inactive) |
| O=C(OCCN1CCOCC1)c1ccc(OCCN2CCOCC2)cc1 | 573 | -2.2% (inactive) | -54.5% (inactive) | 130 | -0.658 | 0.853 | 0.881 | 1.75% (inactive) | -0.555 (inactive) | -5.3e-05 (inactive) | 0.00568 (inactive) | inactive | 32.3% (inactive) |
| COc1cccc(OCCN2CCN(c3ncnc4c3cnn4-c3ccccc3)CC2)c1 | 555 | -23.4% (inactive) | -98.5% (inactive) | 166 | 0.225 | -1.36 | 0.0914 | -11.5% (inactive) | -0.519 (inactive) | -3.9e-05 (inactive) | 0.00443 (inactive) | inactive | 48.3% (inactive) |
| COC(=O)COn1c(SCC(=O)OC)nc2ccccc2c1=O | 300 | -3.5% (inactive) | -6.8% (inactive) | 89.2 | -1.82 | 0.261 | 0.27 | -8.59% (inactive) | -0.442 (inactive) | -0.000116 (inactive) | 0.00782 (inactive) | inactive | -12.1% (inactive) |
| CCCCC1(C(=O)OCC)CC(CN2CCOCC2)OC1=O (configuration not stated) | 448 | -21.5% (inactive) | -182% (inactive) | 167 | -1.27 | -1.52 | 2.46 | -8.95% (inactive) | -0.314 (inactive) | 1.1e-05 (inactive) | 0.00504 (inactive) | inactive | 3.54% (inactive) |
| Clc1ccc(SCc2cn3ccsc3n2)cc1 | 516 | -11.3% (inactive) | -61.5% (inactive) | 170 | -0.751 | 0.432 | -0.146 | -11% (inactive) | -0.476 (inactive) | -0.000195 (inactive) | 0.0044 (inactive) | inactive | 31.1% (inactive) |
| CCCCCNC(=O)c1c(N)n(/N=C/c2ccco2)c2nc3ccccc3nc12 | 351 | -5.8% (inactive) | -71.9% (inactive) | 147 | 1.49 | -0.91 | -0.977 | 17.4% (inactive) | -0.416 (inactive) | -0.000149 (inactive) | 0.00624 (inactive) | inactive | 14.7% (inactive) |

From PubChem BioAssay
